Active and inactive are the calls of the source. The calls are words filed in the database; no cut-off is given here.
Columns and labels:
DNA topoisomerase 1 = biological target: T1, DNA topoisomerase 1 (Homo sapiens, UniProt P11387); test: Inhibition of human Top1B expressed in Top1B deficient Saccharomyces cerevisiae EKY3 assessed as decrease in relaxation of supercoiled pSK DNA preincubated for 15 mins followed by DNA addition and measured after 1 to 16 mins by agarose gel electrophoresis
T1 sequence (P11387 whole entry): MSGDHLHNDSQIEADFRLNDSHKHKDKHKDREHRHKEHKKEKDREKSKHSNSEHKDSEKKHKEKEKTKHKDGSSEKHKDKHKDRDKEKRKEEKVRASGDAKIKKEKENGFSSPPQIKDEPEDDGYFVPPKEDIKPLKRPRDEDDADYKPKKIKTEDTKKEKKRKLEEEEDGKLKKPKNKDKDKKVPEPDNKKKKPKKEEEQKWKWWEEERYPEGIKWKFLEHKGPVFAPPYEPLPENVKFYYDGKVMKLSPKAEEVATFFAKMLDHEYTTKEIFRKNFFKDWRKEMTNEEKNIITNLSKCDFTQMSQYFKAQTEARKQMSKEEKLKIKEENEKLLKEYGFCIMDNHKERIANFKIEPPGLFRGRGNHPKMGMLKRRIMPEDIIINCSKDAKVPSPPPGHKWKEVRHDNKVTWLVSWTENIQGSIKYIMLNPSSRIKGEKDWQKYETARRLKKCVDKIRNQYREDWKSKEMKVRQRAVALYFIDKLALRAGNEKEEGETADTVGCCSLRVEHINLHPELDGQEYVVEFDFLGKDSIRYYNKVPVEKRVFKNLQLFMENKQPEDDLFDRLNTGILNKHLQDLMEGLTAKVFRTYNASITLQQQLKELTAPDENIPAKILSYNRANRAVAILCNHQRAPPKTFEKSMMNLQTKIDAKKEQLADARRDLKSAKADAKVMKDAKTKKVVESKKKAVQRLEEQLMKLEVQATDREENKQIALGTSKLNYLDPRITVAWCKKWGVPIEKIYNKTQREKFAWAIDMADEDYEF
Outline: (§1)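 Recombinant LTopIB or hTopIB from TopIB-deficient yeast EKY3 (galactose-induced), purified on phosphocellulose then phenyl-Sepharose. Enzyme (1 unit) preincubated with compound for 15 min at 37 °C. Then 0.5 μg supercoiled pSK DNA added in 10 mM Tris-HCl pH 7.5, 5 mM MgCl₂, 0.1 mM EDTA, 50 mM KCl, BSA. Incubated at 37 °C, stopped with 1% SDS. Agarose gel; relaxed and supercoiled bands quantified.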

[1] = Cytotoxicity against BALB/c mouse splenocytes assessed as decrease in […] viability after 72 hrs by Alamar blue assay; assay type: cell-based, Splenocyte
Outline: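 Uninfected BALB/c mouse splenocytes, obtained and cultured as for the explants (RPMI, 20% FCS), exposed to compounds at 100 to 0.8 μM for 72 h at 37 °C. Viability read by Alamar Blue. CC50 taken from dose-response curves. Mean ± sd of at least three experiments in triplicate.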

Leishmania infantum [2] = test: Leishmanicidal activity against amastigote stage of iRFP expressing Leishmania infantum BCN150 infected in BALB/c mouse splenocytes assessed as decrease in parasite viability after 72 hrs; assay type: functional, organism-based; conditions: BCN150, 72 h
Outline: (§2)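 Female BALB/c mice infected intravenously with metacyclic L. infantum-iRFP promastigotes. After 5 weeks, spleens collagenase-digested (2 mg/mL, 20 min, 37 °C); splenocytes plated in RPMI with 20% FCS. Compounds added at 10 to 0.07 μM for 72 h. Infrared emission read at 708 nm; IC50 is the 50% reduction versus DMSO control. SI = CC50 in uninfected splenocytes / amastigote IC50.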

[3] = Inhibition of Leishmania donovani Top1B expressed in Top1B deficient Saccharomyces cerevisiae EKY3 assessed as decrease in relaxation of supercoiled pSK DNA preincubated for 15 mins followed by DNA addition and measured after 1 to 16 mins by agarose gel electrophoresis; outline: as §1
Leishmania infantum [4] = test: Leishmanicidal activity against promastigote stage of iRFP expressing Leishmania infantum BCN150 assessed as decrease in parasite viability; assay type: functional, organism-based
Outline: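 Promastigotes grown in M199 with 10% heat-inactivated FCS, seeded at 10^6 cells/mL. Compounds given as three-fold DMSO stock dilutions, final DMSO ≤0.1%. Viability read as infrared fluorescence (ex 684, em 708 nm). IC50 is the 50% emission reduction versus DMSO control, from nonlinear fits. Triplicate wells.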

[5] = Selectivity index, ratio of CC50 for BALB/c mouse splenocytes to IC50 for amastigote stage of iRFP expressing Leishmania infantum BCN150 infected in BALB/c mouse splenocytes; assay type: toxicity, cell-based; conditions: read-out: Ratio CC50/IC50; outline: as §2
Leishmania donovani = test: Inhibition of Leishmania donovani Top1B expressed in Top1B deficient Saccharomyces cerevisiae EKY3 assessed as decrease in relaxation of supercoiled pSK DNA at 100 uM at 37 degC preincubated for 15 mins followed by DNA addition and measured after 1 to 16 mins by agarose gel electrophoresis; outline: as §1

Row | SMILES | IC50 (DNA topoisomerase 1) | CC50 at 72 h [1] [µM] | IC50 (Leishmania infantum [2]) [nM] | IC50 [3] | IC50 (Leishmania infantum [4]) [µM] | selectivity ratio [5] | IC50 (DNA topoisomerase 1; read-out: IC50) [µM] | IC50 ([3]; read-out: IC50) [µM] | inhibition (Leishmania donovani)
1 | COc1ccc(-c2cc(-c3ccc(F)cc3)nc3cccnc23)cc1 | Not Active | 24.2 | 760 | Not Active | 97.2 | 31.8 | – | – | –
2 | Fc1ccc(-c2cc(-c3ccsc3)c3ncccc3n2)cc1 | – | 32.5 | 7930 | – | 67 | 4.1 | 43.8 | 49.3 | –
3 | COc1ccc(-c2cc(-c3ccc([N+](=O)[O-])cc3)nc3cccnc23)cc1 | Not Active | 109 | 580 | Not Active | 20.7 | 187 | – | – | –
4 | FC(F)(F)c1ccc(-c2cc(-c3ccsc3)c3ncccc3n2)cc1 | – | 181 | 3670 | – | > 100 | 49.4 | 82.1 | 62.8 | –
5 | O=[N+]([O-])c1cccc(-c2cc(-c3ccccc3)c3ncccc3n2)c1 | Not Active | 146 | 1020 | – | 79.2 | 143 | – | – | –
6 | COc1ccc(-c2cc(-c3cccc([N+](=O)[O-])c3)nc3cccnc23)cc1 | Not Active | 133 | 3790 | Not Active | 45.2 | 35.1 | – | – | –
7 | COc1ccc(-c2cc(-c3ccc(C(F)(F)F)cc3)nc3cccnc23)cc1 | Not Active | 152 | 2260 | – | > 100 | 67.1 | – | – | –
8 | c1ccc(-c2cc(-c3ccccc3)c3ncccc3n2)cc1 | – | 54.8 | 8420 | – | 27.2 | 6.5 | 11.2 | – | Active
9 | Fc1ccc(-c2cc(-c3ccccc3)c3ncccc3n2)cc1 | – | 124 | 7410 | – | > 100 | 16.7 | 72.8 | 81.9 | –
10 | C[C@@H]1[C@H](O)[C@@H](C)/C=C/C=C/C=C/C=C/C=C/C=C/C=C/[C@H](O[C@@H]2O[C@H](C)[C@@H](O)[C@H](N)[C@@H]2O)C[C@@H]2O[C@](O)(C[C@@H](O)C[C@@H](O)[C@H](O)CC[C@@H](O)C[C@@H](O)CC(=O)O[C@H]1C)C[C@H](O)[C@H]2C(=O)O [AMPHOTERICIN B] | – | > 20 | – | – | – | > 62.5 | – | – | –
11 | FC(F)(F)c1ccc(-c2cc(-c3ccc(C(F)(F)F)cc3)c3ncccc3n2)cc1 | – | 178 | 9470 | – | > 100 | 18.8 | 50.9 | – | –
12 | COc1cccc(-c2cc(-c3ccccc3)c3ncccc3n2)c1 | – | 157 | 580 | – | > 100 | 272 | 82 | – | –
13 | FC(F)(F)c1ccc(-c2cc(-c3ccccc3)c3ncccc3n2)cc1 | – | 65.7 | 470 | – | 37.3 | 140 | 72.7 | 69.5 | –
14 | Fc1ccc(-c2cc(-c3ccccc3)c3ncccc3n2)cc1F | – | 21.7 | 2820 | – | > 100 | 7.7 | 73.1 | 76.6 | –
15 | Cc1c(-c2ccc(C(F)(F)F)cc2)nc2cccnc2c1-c1ccccc1 | – | 126 | 2370 | – | > 100 | 53.2 | 70.6 | 75.7 | –
16 | CC[C@@]1(O)C(=O)OCc2c1cc1n(c2=O)Cc2cc3ccccc3nc2-1 [CAMPTOTHECIN] | – | – | – | – | – | – | – | 75.7 | –
17 | O=[N+]([O-])c1cccc(-c2cc(-c3ccc(-c4ccccc4)cc3)c3ncccc3n2)c1 | – | 30.1 | 290 | – | 15.1 | 104 | 67.5 | 78.7 | –
18 | Fc1ccc(-c2cc(-c3ccc(-c4ccccc4)cc3)c3ncccc3n2)cc1 | – | 153 | 5040 | – | 45.2 | 30.2 | 83.3 | 58.1 | –

Reference: ChEMBL document CHEMBL4152236, “Substituted 1,5-naphthyridine derivatives as novel antileishmanial agents. Synthesis and biological evaluation” (Eur J Med Chem, 2018)
